# Test results taken from ChEMBL document CHEMBL3875202, “Design and optimization of aspartate N-acetyltransferase inhibitors for the potential treatment of Canavan disease” (Bioorg Med Chem, 2017).
# Where a SMILES comes first, the peptide text is derived from it.
# Experiment: Inhibition of recombinant human His-tagged maltose binding protein fused ANAT expressed in Escherichia coli NiCo21(DE3) using L-aspartate as substrate after 15 mins in presence of acetyl-CoA by DTNB based spectrophotometric method
# In short: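 MBP-ANAT-His fusion purified on Ni Sepharose then amylose column. Assay: 20 mM HEPES pH 7.4, 150 mM NaCl, 5% glycerol, 40 µM DTNB, 40 µM acetyl-CoA, 2 mM L-aspartate, 25 µg enzyme, 200 µl total. Read at 412 nm for at least 15 min. Ki from twofold inhibitor dilutions; no-inhibitor and no-aspartate/no-inhibitor controls; pH of top-dose wells checked.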
row,SMILES,Ki [µM]
1,O=C(O)C[C@H](NC(=O)OCc1ccccc1)C(=O)O,17
2,O=C(O)CC[C@H](NC(=O)c1ccccc1)C(=O)O,130
3,O=C(O)CC[C@H](NC(=O)OCc1ccccc1)C(=O)O,12
4,O=C(O)CCNCc1ccc(C(=O)O)c(C(=O)O)c1,1710
5,C=CCN(CC(=O)O)Cc1ccc(C(=O)O)c(C(=O)O)c1,719
6,O=C(O)CN(Cc1ccccc1)Cc1ccc(C(=O)O)c(C(=O)O)c1,420
7,O=C(O)CN(Cc1ccc(C(=O)O)c(C(=O)O)c1)c1cccc2ccccc12,115
8,O=C(O)CN(Cc1ccc(C(=O)O)c(C(=O)O)c1)c1ccc2ccccc2c1,538
9,O=C(O)CN(CCN1CCOCC1)Cc1ccc(C(=O)O)c(C(=O)O)c1,1080
10,O=C(O)CN(Cc1ccc(C(=O)O)c(C(=O)O)c1)c1ccc(-c2ccccc2)cc1,953
11,O=CCN(CC(=O)O)Cc1ccc(C(=O)O)c(C(=O)O)c1,1290
12,O=C(O)CN(Cc1ccc(C(=O)O)c(C(=O)O)c1)Cc1ccccc1Br,114
13,O=C(O)CN(Cc1cccc(Br)c1)Cc1ccc(C(=O)O)c(C(=O)O)c1,269
14,O=C(O)CN(Cc1ccc(Br)cc1)Cc1ccc(C(=O)O)c(C(=O)O)c1,1200
15,Cc1ccccc1CN(CC(=O)O)Cc1ccc(C(=O)O)c(C(=O)O)c1,1400
16,Cc1cccc(CN(CC(=O)O)Cc2ccc(C(=O)O)c(C(=O)O)c2)c1,1700
17,Cc1ccc(CN(CC(=O)O)Cc2ccc(C(=O)O)c(C(=O)O)c2)cc1,4230
18,O=C(O)CN(Cc1ccc(C(=O)O)c(C(=O)O)c1)Cc1ccccc1C(F)(F)F,390
19,O=C(O)CN(Cc1cccc(C(F)(F)F)c1)Cc1ccc(C(=O)O)c(C(=O)O)c1,104
20,O=C(O)CN(Cc1ccc(C(F)(F)F)cc1)Cc1ccc(C(=O)O)c(C(=O)O)c1,791
21,O=C(O)CN(Cc1ccc(C(=O)O)c(C(=O)O)c1)Cc1ccccc1OC(F)(F)F,464
22,O=C(O)CN(Cc1cccc(OC(F)(F)F)c1)Cc1ccc(C(=O)O)c(C(=O)O)c1,246

row,SMILES,Ki [µM]
1,O=C(O)CN(Cc1ccc(OC(F)(F)F)cc1)Cc1ccc(C(=O)O)c(C(=O)O)c1,749
2,O=C(O)CN(Cc1ccc(OC(F)F)cc1)Cc1ccc(C(=O)O)c(C(=O)O)c1,489
3,O=C(O)CN(Cc1ccc(C(=O)O)cc1)Cc1ccc(C(=O)O)c(C(=O)O)c1,104
4,NC(=O)c1ccc(CN(CC(=O)O)Cc2ccc(C(=O)O)c(C(=O)O)c2)cc1,1880
5,CC(C)(C)c1ccc(CN(CC(=O)O)Cc2ccc(C(=O)O)c(C(=O)O)c2)cc1,687
6,O=C(O)CN(Cc1ccc(C(F)(F)C(F)(F)C(F)(F)F)cc1)Cc1ccc(C(=O)O)c(C(=O)O)c1,426
7,O=C(O)CCN(Cc1ccc(Br)cc1)Cc1ccc(C(=O)O)c(C(=O)O)c1,370
8,O=C(O)CCN(Cc1ccc(C(F)(F)F)cc1)Cc1ccc(C(=O)O)c(C(=O)O)c1,186
9,CCCC(=O)N[C@@H](CCC(=O)O)C(=O)O,270
10,O=C(O)C[C@H](NC(=O)CCCc1ccccc1)C(=O)O,200
11,O=C(O)CCN(Cc1ccc(C(=O)O)c(C(=O)O)c1)Cc1ccc(C(=O)O)cc1-c1ccccc1,47.4
12,O=C(O)CCN(Cc1ccc(C(=O)O)c(C(=O)O)c1)Cc1ccc(C(=O)O)cc1C(F)(F)F,17
13,CC(=O)c1ccc(CN(CC(=O)O)Cc2ccc(C(=O)O)c(C(=O)O)c2)cc1,2540
14,O=C(O)CC[C@H](NC(=O)CCc1ccccc1)C(=O)O,38
15,O=C(O)C[C@H](NCCCCc1ccccc1)C(=O)O,100
16,O=C(O)CCN(Cc1ccc(C(=O)O)c(C(=O)O)c1)Cc1c(Cl)cc(C(=O)O)cc1Cl [listing 1 of 2 here],0.6
17,O=C(O)C[C@H](NC(=O)CCc1ccccc1C(F)(F)F)C(=O)O,100
18,O=C(O)CC[C@H](NC(=O)CCCc1ccccc1)C(=O)O,610
19,O=C(O)CCN(Cc1ccc(C(=O)O)c(C(=O)O)c1)Cc1ccccc1Br,173
20,O=C(O)CCC[C@H](NC(=O)Cc1ccccc1)C(=O)O,1160
21,O=C(O)CCN(Cc1ccc(C(=O)O)c(C(=O)O)c1)c1cccc2ccccc12,34
22,O=C(O)C[C@H](NC(=O)c1ccc2ccccc2c1)C(=O)O,390

row,SMILES,Ki [µM]
1,O=C(CCc1ccccc1)NC(C(=O)O)C(=O)O,1400
2,O=C(O)C[C@H](NCCCc1ccccc1)C(=O)O,120
3,O=C(O)C[C@H](NC(=O)CCc1cccc(C(F)(F)F)c1)C(=O)O,1220
4,O=C(O)CCC[C@H](NC(=O)c1ccccc1)C(=O)O,1600
5,O=C(O)CCN(Cc1ccc(C(=O)O)c(C(=O)O)c1)Cc1ccc(C(=O)O)cc1Br,2.01
6,O=C(O)CCN(Cc1ccc(C(=O)O)c(C(=O)O)c1)Cc1ccc(C(=O)O)cc1F,4.06
7,O=C(O)CC[C@H](NC(=O)Cc1ccccc1)C(=O)O,250
8,COc1ccc(CCC(=O)N[C@@H](CC(=O)O)C(=O)O)cc1,1500
9,O=C(O)C[C@H](NC(=O)CBr)C(=O)O,> 2000
10,O=C(O)C[C@H](NC(=O)CCc1ccc(O)c(O)c1)C(=O)O,1560
11,O=C(O)CCC[C@H](NC(=O)CCc1ccccc1)C(=O)O,2900
12,O=C(O)CCN(Cc1ccc(C(=O)O)c(C(=O)O)c1)Cc1ccc(C(=O)O)cc1-c1cccc2ccccc12,187
13,O=C(O)CCN(Cc1ccc(C(=O)O)cc1)Cc1ccc(C(=O)O)c(C(=O)O)c1,29
14,CC(C)(C)C(=O)N[C@@H](CCCC(=O)O)C(=O)O,760
15,Cc1cccc(CN(CCC(=O)O)Cc2ccc(C(=O)O)c(C(=O)O)c2)c1,563
16,O=C(O)CCN(Cc1ccc(C(=O)O)c(C(=O)O)c1)Cc1ccccc1C(F)(F)F,88
17,O=C(O)C[C@H](NC(=O)CCl)C(=O)O,200
18,O=C(O)C[C@H](NC(=O)Cc1ccccc1)C(=O)O,460
19,O=C(O)CCN(Cc1ccc(C(=O)O)c(C(=O)O)c1)Cc1ccc(C(=O)O)cc1Cl,1.7
20,CC(C)(C)C(=O)N[C@@H](CCC(=O)O)C(=O)O,280
21,O=C(O)C[C@H](NCc1ccccc1)C(=O)O,620
22,Cc1ccc(CN(CCC(=O)O)Cc2ccc(C(=O)O)c(C(=O)O)c2)cc1,2750

row,SMILES,Ki [µM]
1,O=C(O)CCN(Cc1cccc(Br)c1)Cc1ccc(C(=O)O)c(C(=O)O)c1,101
2,O=C(O)CCN(Cc1ccc(C(=O)O)c(C(=O)O)c1)c1ccc(-c2ccccc2)cc1,550
3,O=C(O)C[C@H](NC(=O)CCc1ccccc1)C(=O)O,31
4,O=C(O)CCN(Cc1ccc(C(=O)O)c(C(=O)O)c1)Cc1c(Cl)cc(C(=O)O)cc1Cl [listing 2 of 2 here],0.61
5,O=C(O)C[C@H](NC(=O)CCc1ccc(-c2ccccc2)cc1)C(=O)O,210
6,O=C(O)C[C@H](NC(=O)c1ccc(C(F)(F)F)cc1)C(=O)O,380
7,O=C(O)CCN(Cc1ccc(C(=O)O)c(C(=O)O)c1)Cc1c(Br)cc(C(=O)O)cc1Br,0.77
8,Cc1ccccc1CN(CCC(=O)O)Cc1ccc(C(=O)O)c(C(=O)O)c1,724
9,Cc1ccccc1CCC(=O)N[C@@H](CC(=O)O)C(=O)O,280
10,O=C(O)CCN(Cc1cccc(C(F)(F)F)c1)Cc1ccc(C(=O)O)c(C(=O)O)c1,37
11,O=C(O)CCC[C@H](NC(=O)CCCc1ccccc1)C(=O)O,740
12,O=C(O)C[C@H](NC(=O)c1ccccc1)C(=O)O,> 2000
13,CCCC(=O)N[C@@H](CCCC(=O)O)C(=O)O,> 2000
14,O=C(O)CCC[C@H](NC(=O)CCC(=O)O)C(=O)O,> 2000
15,O=C(O)CCN(Cc1ccc(C(=O)O)c(C(=O)O)c1)Cc1ccc(C(=O)O)c(C(F)(F)F)c1,930
16,O=C(O)/C=C(\Br)C(=O)O,367
17,O=C(O)C[C@H](NCCc1ccccc1)C(=O)O,250
18,CC(C)(C)c1ccc(CN(CCC(=O)O)Cc2ccc(C(=O)O)c(C(=O)O)c2)cc1,1660
19,C[C@H](N)C(=O)N[C@@H](CC(=O)O)C(=O)O (H-Ala-Asp-OH),1600
